According to ChEMBL document CHEMBL1799980, “Protuboxepins A and B and protubonines A and B from the marine-derived fungus Aspergillus sp. SF-5044” (J Nat Prod, 2011):
The source made the active and inactive calls. The calls are words filed in the database; no cut-off is given here.

Legend:
[1] = tested on: K562; experiment: Growth inhibition of human K562 cells at 250 uM after 48 hrs by cell proliferation assay; format: functional, cell-based
In short: (§1)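 K562 leukemia cells seeded at 3 × 10^4 per well in 96-well plates and exposed for 48 h to compounds in DMSO, including 250 μM. Readout was EZ-CyTox cell viability reagent with absorbance at 450 nm.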

[2] = Growth inhibition of rat 3Y1 cells at 250 uM after 48 hrs by cell proliferation assay; format: cell-based; conditions: 3y1, 48 h
In short: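 Cells seeded in 96-well plates at 5 × 10^3 per well. Compounds dissolved in DMSO and applied for 48 h. Viability read with an EZ-CyTox cell viability kit by absorbance at 450 nm.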

[3] = tested on: HL-60; experiment: Growth inhibition of human HL60 cells at 250 uM after 48 hrs by cell proliferation assay; format: functional, cell-based
[4] = tested on: MDA-MB-231; experiment: Growth inhibition of human MDA-MB-231 cells at 250 uM after 48 hrs by cell proliferation assay; format: functional, cell-based
In short: (§2)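 MDA-MB-231 breast adenocarcinoma cells at 5 × 10^3 per well in a 96-well microplate. Compounds were dissolved in DMSO and applied for 48 h, including a 250 μM level. Viability was measured with the EZ-CyTox kit as A450.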

[5] = tested on: Hep 3B2; experiment: Growth inhibition of human Hep3B cells at 250 uM after 48 hrs by cell proliferation assay; format: functional, cell-based
In short: (§3)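 Hep3B hepatocellular carcinoma cells plated at 5 × 10^3 per well in 96-well format. Treatment with DMSO-dissolved compounds, including 250 μM, lasted 48 h. Proliferation was read with the EZ-CyTox kit by A450.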

[6] = tested on: HL-60; experiment: Growth inhibition of human HL60 cells after 48 hrs by cell proliferation assay; format: functional, cell-based; conditions: HL-60, 48 h
[7] = tested on: MDA-MB-231; experiment: Growth inhibition of human MDA-MB-231 cells after 48 hrs by cell proliferation assay; format: functional, cell-based; conditions: MDA-MB-231, 48 h; in short: as §2
[8] = Growth inhibition of human Hep3B cells after 48 hrs by cell proliferation assay; format: functional, cell-based, Hep 3B2; in short: as §3
[9] = Growth inhibition of rat 3Y1 cells after 48 hrs by cell proliferation assay; format: cell-based; conditions: 3Y1, 48 h
In short: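 Rat 3Y1 fibroblasts seeded at 5 × 10^3 per well in 96-well plates and exposed 48 h to DMSO-dissolved test compounds. Proliferation was quantified with the EZ-CyTox viability kit by absorbance at 450 nm.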

[10] = tested on: K562; experiment: Growth inhibition of human K562 cells after 48 hrs by cell proliferation assay; format: functional, cell-based; conditions: K562, 48 h; in short: as §1

| SMILES | growth inhibition (GI) [1] | growth inhibition (GI) [2] | growth inhibition (GI) [3] | growth inhibition (GI) [4] | growth inhibition (GI) [5] | IC50 [6] [µM] | IC50 [7] [µM] | IC50 [8] [µM] | IC50 [9] [µM] | IC50 [10] [µM] |
| --- | --- | --- | --- | --- | --- | --- | --- | --- | --- | --- |
| CC(=O)N1c2ccccc2[C@]2(O)C[C@@H]3C(=O)N[C@@H](CC(C)C)C(=O)N3[C@H]12 [PROTUBONINE A] | inactive | Not Active | inactive | inactive | inactive |  |  |  |  |  |
| CC(=O)O[C@@]12C[C@@H]3C(=O)N[C@@H](CC(C)C)C(=O)N3[C@@H]1N(C(C)=O)c1ccccc12 [PROTUBONINE B] | inactive | Not Active | inactive | inactive | inactive |  |  |  |  |  |
| CCC(C)[C@@H]1NC(=O)[C@@H](Cc2ccccc2)n2c1nc1c(c2=O)C=CC=CO1 (stereo not given in full) [PROTUBOXEPIN A] |  |  |  |  |  | 75 | 130 | 150 | 180 | 250 |
